Data reported in ChEMBL document CHEMBL1122008, “Lipophilic 5'-(alkyl phosphate) esters of 1-beta-D-arabinofuranosylcytosine and its N4-acyl and 2,2'-anhydro-3'-O-acyl derivatives as potential prodrugs” (1982).

Assays:
Assay type in all cases: functional
[1] = system: Mus musculus; assay: Antitumor activity against L1210 leukemia in mice (Average weight per mouse on day 1.) at the dose of 80 mg/kg
Summary of the method: (§1)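 Male B6D2F1J mice (5–9 per group) received 10^5 L1210 cells i.p. on day 0 and drug from day 1, given qd×5 or q4d(2,6). Vehicles were sterile water, 0.05 M potassium phosphate pH 7.4, or 0.4% Tween 80/0.5% CMC/0.9% benzyl alcohol/0.9% saline. Read-out is average body weight per mouse (g) on day 1.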

[2] = system: Mus musculus; assay: Antitumor activity against L1210 leukemia in mice (Average 7-day weight change) at the dose of 160 mg/kg
Summary of the method: (§2)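 Male B6D2F1J mice, groups of five to nine, inoculated ip with 10^5 L1210 cells on day 0. Drug treatment started day 1 on qd×5 or q4d(2,6) schedule. Vehicles: ara-C in sterile water; the n-butyl phosphate ester in 0.05 M pH 7.4 potassium phosphate buffer; others as suspensions in 0.4% Tween 80/0.5% low-density CMC/0.9% benzyl alcohol/0.9% saline. Mice weighed days 1 and 7; 7-day weight change given as g/mouse and %.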

[3] = system: Mus musculus; assay: Antitumor activity against L1210/ara-C leukemia in mice (Average weight per mouse on day 1.) at the dose of 160 mg/kg
Summary of the method: (§3)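 Male B6D2F1J mice, groups of 5–9, inoculated ip with 10^5 L1210/ara-C cells on day 0. Dosing began day 1 on a qd×5 or q4d(2,6) schedule. Ara-C was given in sterile water, the n-butyl phosphate ester in 0.05 M pH 7.4 potassium phosphate buffer, and others as suspensions in 0.4% Tween 80/0.5% CMC/0.9% benzyl alcohol/0.9% saline. Mice were weighed on days 1 and 7; 7-day change given in g and %.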

[4] = system: Mus musculus; assay: Antitumor activity against L1210/ara-C leukemia in mice (Percent increase in life span.) at the dose of 80 mg/kg
Summary of the method: (§4)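 Same protocol as the L1210 assay, but with 10^5 kinase-deficient L1210/ara-C cells inoculated ip into male B6D2F1J mice (groups of 5–9) on day 0. Treatment begins day 1, qd×5 or q4d(2,6). %ILS = (T/C − 1)×100 using median survival times of treated and control groups. Body weight recorded days 1 and 7.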

[5] = system: L1210; assay: Growth inhibition of cultured L1210 mouse leukemia cells was determined; conditions: read-out: ID50 (the source's name)
Summary of the method: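 L1210 mouse leukemia cells in suspension in Eagle's MEM with 15% whole (non-dialyzed, non-heat-inactivated) fetal calf serum, antibiotics and 0.05 mM 2-mercaptoethanol, 37 °C, 5% CO2. Drugs in pH 7.4 phosphate buffer or Me2SO, generally 10^-7 to 10^-3 M. Coulter cell counts at 48 h; ID50 relative to untreated controls from dose–response curves, triplicate.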

[6] = system: Mus musculus; assay: Antitumor activity against L1210/ara-C leukemia in mice (Average weight per mouse on day 1.) at the dose of 80 mg/kg; summary of the method: as §3
[7] = system: Mus musculus; assay: Antitumor activity against L1210 leukemia in mice (Percent increase in life span.) at the dose of 160 mg/kg
Summary of the method: (§5)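 Male B6D2F1J mice, groups of 5–9, inoculated ip with 10^5 L1210 cells on day 0. Dosing starts day 1 on a qd×5 or q4d(2,6) schedule. Vehicles are sterile water, pH 7.4 0.05 M potassium phosphate buffer, or 0.4% Tween 80/0.5% CMC/0.9% benzyl alcohol/0.9% saline. %ILS = (T/C − 1)×100 from median survival. Weights taken days 1 and 7.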

[8] = system: Mus musculus; assay: Antitumor activity against L1210/ara-C leukemia in mice (Average 7-day weight change (%)) at the dose of 160 mg/kg
Summary of the method: (§6)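 Male B6D2F1J mice (5–9 per group) were given 10^5 L1210/ara-C cells i.p. on day 0, with treatment from day 1 on qd×5 or q4d(2,6). Vehicles were sterile water, pH 7.4 0.05 M phosphate buffer, or a Tween 80/CMC/benzyl alcohol saline suspension. Weights were taken on days 1 and 7; change is expressed in g/mouse and as a percentage.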

[9] = system: Mus musculus; assay: Antitumor activity against L1210 leukemia in mice (Average 7-day weight change (%)) at the dose of 80 mg/kg; summary of the method: as §2
[10] = system: B16; assay: Growth inhibition of B16 mouse melanoma cells in culture was determined; conditions: read-out: ID50 (the source's name)
Summary of the method: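 B16 mouse melanoma monolayers in McCoy's 5A with 10% whole fetal calf serum, streptomycin and penicillin, 37 °C, 5% CO2. Drugs were dissolved in 0.05 M pH 7.4 potassium phosphate buffer or Me2SO and dosed at regularly spaced concentrations, generally 10^-7 to 10^-3 M. Cells were counted after 48 h; ID50 versus untreated controls was read from dose–response curves, triplicate.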

[11] = system: Mus musculus; assay: Antitumor activity against L1210/ara-C leukemia in mice (Average 7-day weight change) at the dose of 320 mg/kg; summary of the method: as §6
[12] = system: Mus musculus; assay: Antitumor activity against L1210/ara-C leukemia in mice (Percent increase in life span.) at the dose of 640 mg/kg; summary of the method: as §4
[13] = system: Mus musculus; assay: Antitumor activity against L1210/ara-C leukemia in mice (Average 7-day weight change (%)) at the dose of 320 mg/kg; summary of the method: as §6
[14] = system: Mus musculus; assay: Antitumor activity against L1210 leukemia in mice (Average 7-day weight change) at the dose of 80 mg/kg
Summary of the method: (§7)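 Male B6D2F1J mice in groups of five to nine were inoculated i.p. with 10^5 L1210 cells on day 0. Dosing began on day 1 on a qd×5 or q4d(2,6) schedule. The vehicle was sterile water, pH 7.4 0.05 M potassium phosphate buffer, or a saline suspension with 0.4% Tween 80, 0.5% CMC and 0.9% benzyl alcohol. Mice were weighed on days 1 and 7; read-out is average weight change per mouse.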

[15] = system: Mus musculus; assay: Antitumor activity against L1210 leukemia in mice (Average 7-day weight change) at the dose of 320 mg/kg; summary of the method: as §2
[16] = system: Mus musculus; assay: Antitumor activity against L1210 leukemia in mice (Average weight per mouse on day 1.) at the dose of 640 mg/kg; summary of the method: as §1
[17] = system: Mus musculus; assay: Antitumor activity against L1210 leukemia in mice (Average weight per mouse on day 1.) at the dose of 320 mg/kg; summary of the method: as §1
[18] = system: Mus musculus; assay: Antitumor activity against L1210 leukemia in mice (Average weight per mouse on day 1.) at the dose of 160 mg/kg; summary of the method: as §1
[19] = system: Mus musculus; assay: Antitumor activity against L1210 leukemia in mice (Percent increase in life span.) at the dose of 320 mg/kg; summary of the method: as §5
[20] = system: Mus musculus; assay: Antitumor activity against L1210/ara-C leukemia in mice (Average 7-day weight change) at the dose of 80 mg/kg; summary of the method: as §3
[21] = system: Mus musculus; assay: Antitumor activity against L1210 leukemia in mice (Percent increase in life span.) at the dose of 640 mg/kg; summary of the method: as §5
[22] = system: Mus musculus; assay: Antitumor activity against L1210 leukemia in mice (Average 7-day weight change (%)) at the dose of 320 mg/kg; summary of the method: as §2
[23] = system: Mus musculus; assay: Antitumor activity against L1210/ara-C leukemia in mice (Average 7-day weight change (%)) at the dose of 80 mg/kg; summary of the method: as §6
[24] = system: Mus musculus; assay: Antitumor activity against L1210/ara-C leukemia in mice (Average 7-day weight change) at the dose of 640 mg/kg; summary of the method: as §3
[25] = system: Mus musculus; assay: Antitumor activity against L1210 leukemia in mice (Percent increase in life span.) at the dose of 80 mg/kg; conditions: L1210, dose 80 mg/kg; summary of the method: as §5
[26] = system: Mus musculus; assay: Antitumor activity against L1210/ara-C leukemia in mice (Average weight per mouse on day 1.) at the dose of 640 mg/kg; summary of the method: as §3
[27] = system: Mus musculus; assay: Antitumor activity against L1210 leukemia in mice (Average 7-day weight change (%)) at the dose of 160 mg/kg; summary of the method: as §2
[28] = system: Mus musculus; assay: Antitumor activity against L1210 leukemia in mice (Average 7-day weight change) at the dose of 640 mg/kg; summary of the method: as §7
[29] = system: Mus musculus; assay: Antitumor activity against L1210/ara-C leukemia in mice (Average 7-day weight change) at the dose of 160 mg/kg; summary of the method: as §6
[30] = system: Mus musculus; assay: Antitumor activity against L1210 leukemia in mice (Average 7-day weight change (%)) at the dose of 640 mg/kg; summary of the method: as §2
[31] = system: Mus musculus; assay: Antitumor activity against L1210/ara-C leukemia in mice (Average 7-day weight change (%)) at the dose of 640 mg/kg; summary of the method: as §6
[32] = system: Mus musculus; assay: Antitumor activity against L1210/ara-C leukemia in mice (Percent increase in life span.) at the dose of 320 mg/kg; summary of the method: as §4
[33] = system: Mus musculus; assay: Antitumor activity against L1210/ara-C leukemia in mice (Percent increase in life span.) at the dose of 160 mg/kg; summary of the method: as §4

Q: For `CCCCOP(=O)(O)OC[C@H]1O[C@@H](n2ccc(N)nc2=O)[C@@H](O)[C@@H]1O`, which Average weight [1] is on record?
A: The Average weight was 22 g mouse-1.

Q: And the Weight change [2]?
A: Its Weight change is 1 g mouse-1.

Q: And the Average weight [3]?
A: The Average weight was 22.2 g mouse-1.

Q: What about the ILS at 80 mg/kg [4] of the same compound?
A: The ILS at 80 mg/kg was 0%.

Q: And the IC50 [5]?
A: Its IC50 is 7.5 µM.

Q: And the Average weight [6]?
A: Its Average weight is 23.4 g mouse-1.

Q: What about the ILS at 160 mg/kg [7] of the same compound?
A: The ILS at 160 mg/kg was 50%.

Q: And the Weight change [8]?
A: The Weight change was 16%.

Q: What about the Weight change [9] of the same compound?
A: The Weight change was 10%.

Q: What about the IC50 [10] of the same compound?
A: The IC50 was 130 µM.

Q: And the Weight change [11]?
A: Its Weight change is 1 g mouse-1.

Q: What about the ILS at 640 mg/kg [12] of the same compound?
A: The ILS at 640 mg/kg was -13%.

Q: What about the Weight change [13] of the same compound?
A: Its Weight change is 5%.

Q: And the Weight change [14]?
A: Its Weight change is 2.6 g mouse-1.

Q: And the Weight change [15]?
A: Its Weight change is 0.6 g mouse-1.

Q: What about the Average weight [16] of the same compound?
A: The Average weight was 22.8 g mouse-1.

Q: What about the Average weight [17] of the same compound?
A: The Average weight was 22.4 g mouse-1.

Q: What about the Average weight [18] of the same compound?
A: The Average weight was 23.6 g mouse-1.

Q: What about the ILS at 320 mg/kg [19] of the same compound?
A: The ILS at 320 mg/kg was 87%.

Q: What about the Weight change [20] of the same compound?
A: The Weight change was 3 g mouse-1.

Q: And the ILS at 640 mg/kg [21]?
A: Its ILS at 640 mg/kg is 87%.

Q: And the Weight change [22]?
A: The Weight change was 3%.

Q: What about the Weight change [23] of the same compound?
A: The Weight change was 13%.

Q: And the Weight change [24]?
A: Its Weight change is 0.2 g mouse-1.

Q: And the ILS at 80 mg/kg [25]?
A: Its ILS at 80 mg/kg is 37%.

Q: And the Average weight [26]?
A: Its Average weight is 22.6 g mouse-1.

Q: What about the Weight change [27] of the same compound?
A: Its Weight change is 4%.

Q: What about the Weight change [28] of the same compound?
A: The Weight change was 0.2 g mouse-1.

Q: And the Weight change [29]?
A: The Weight change was 3.6 g mouse-1.

Q: What about the Weight change [30] of the same compound?
A: Its Weight change is 1%.

Q: What about the Weight change [31] of the same compound?
A: The Weight change was 0%.

Q: What about the ILS at 320 mg/kg [32] of the same compound?
A: The ILS at 320 mg/kg was 0%.

Q: What about the ILS at 160 mg/kg [33] of the same compound?
A: Its ILS at 160 mg/kg is 0%.
